Test results: ChEMBL document CHEMBL1133105, “Antimalarial, antitrypanosomal, and antileishmanial activities and cytotoxicity of bis(9-amino-6-chloro-2-methoxyacridines): influence of the linker” (J Med Chem, 2000)

What was measured:
[1] = tested on: Leishmania infantum; test: Percentage of activity against Leishmania infantum at 3.13 uM; format: functional
Outline: (§1)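 Starch-stimulated mouse peritoneal macrophages, 30 000/well, infected after 24 h with spleen-derived L. infantum amastigotes (10:1) together with 2-fold drug dilutions (12.5–1.56 µM). Incubated 7 days at 37 °C, 5% CO2. Wright-stained slides scored microscopically as % reduction of total parasite load or of infected macrophages. Uninfected treated cultures judged microscopically for macrophage toxicity.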

[2] = tested on: MRC5; test: Cytotoxicity on MRC-5 cells at 3.13 uM; format: functional; conditions: Homo sapiens
Outline: (§2)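 MRC-5 human diploid embryonic lung cells seeded at 5 000/well, washed after 24 h, then given 2-fold drug dilutions (25, 12.5, 6.25, 3.13 µM) in RPMI + 5% FCS, final DMSO below 0.5%. Incubated 7 days at 37 °C, 5% CO2. MTT colorimetric read-out, scored as % reduction of absorbance at 540 nm versus untreated controls.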

[3] = tested on: Trypanosoma brucei; test: Percentage of activity against Trypanosoma brucei at 6.25 uM; format: functional
Outline: (§3)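 Bloodstream-form T. brucei in HMI-9 medium, 10 000 parasites/well, exposed to 12.5, 6.25, 3.13 and 1.56 µM drug for 4 days. Read-out is % inhibition of parasite multiplication. Macrophage toxicity judged on mouse primary peritoneal macrophages.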

[4] = tested on: Trypanosoma cruzi; test: Percentage of activity against Trypanosoma cruzi at 12.5 uM; Toxic upon mouse primary peritoneal macrophages; format: functional, organism-based
Outline: (§4)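 Mouse peritoneal macrophages, 30 000/well, infected after 24 h with about 100 000 T. cruzi trypomastigotes per well plus 2-fold drug dilutions (12.5–1.56 µM). Incubated 4 days at 37 °C, 5% CO2. Methanol-fixed, Giemsa-stained and scored microscopically as % reduction of total parasite load (free trypomastigotes plus intracellular amastigotes) versus untreated controls.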

[5] = tested on: Trypanosoma cruzi; test: Percentage of activity against Trypanosoma cruzi at 1.56 uM; format: functional; outline: as §4
[6] = tested on: Trypanosoma cruzi; test: Percentage of activity against Trypanosoma cruzi at 6.25 uM Concentration; format: functional; outline: as §4
[7] = tested on: MRC5; test: Cytotoxicity on MRC-5 cells at 12.5 uM; format: functional; conditions: Homo sapiens; outline: as §2
[8] = tested on: Trypanosoma brucei; test: Percentage of activity against Trypanosoma brucei at 1.56 uM; format: functional; outline: as §3
[9] = tested on: MRC5; test: Cytotoxicity on MRC-5 cells at 25 uM; format: functional; conditions: Homo sapiens; outline: as §2
[10] = tested on: Leishmania infantum; test: Percentage of activity against Leishmania infantum at 1.56 uM; format: functional; outline: as §1
[11] = tested on: Trypanosoma brucei; test: Percentage of activity against Trypanosoma brucei at 3.13 uM; format: functional; outline: as §3
[12] = tested on: Trypanosoma cruzi; test: Percentage of activity against Trypanosoma cruzi at 3.13 uM; format: functional; outline: as §4
[13] = tested on: Leishmania infantum; test: Percentage of activity against Leishmania infantum 6.25 uM; format: functional; outline: as §1
[14] = tested on: Trypanosoma brucei; test: Percentage of activity against Trypanosoma brucei at 12.5 uM; format: functional; outline: as §3
[15] = tested on: Plasmodium falciparum; test: In vitro sensitivity for Plasmodium falciparum FcB1R; format: functional, organism-based
Outline: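 Asynchronous P. falciparum cultures in human erythrocytes (0.5% parasitemia, 1% haematocrit) exposed to serially diluted drug for 24 h at 37 °C. [3H]hypoxanthine (0.5 µCi/well) then added for a further 24 h. Uptake compared with drug-free controls on the same plate. IC50 taken from the concentration–response curve, averaged over independent experiments. DMSO ≤0.1%.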

[16] = tested on: MRC5; test: Cytotoxicity on MRC-5 cells at 6.25 uM; format: functional; conditions: Homo sapiens; outline: as §2
[17] = tested on: Leishmania infantum; test: Percentage of activity against Leishmania infantum at 12.5 uM Concentration; Toxic upon mouse primary peritoneal macrophages; format: functional, organism-based; outline: as §1
[18] = tested on: Trypanosoma cruzi; test: Percentage of activity against Trypanosoma cruzi at 12.5 uM; format: functional; outline: as §4
[19] = tested on: Leishmania infantum; test: Percentage of activity against Leishmania infantum at 6.25 uM; Toxic upon mouse primary peritoneal macrophages; format: functional, organism-based; outline: as §1

Question: Which “Percent antileishmanial activity (reduction of parasite load)” value [1] does the source give for `COc1ccc2nc3cc(Cl)ccc3c(NCCCN(CCCNc3c4ccc(Cl)cc4nc4ccc(OC)cc34)C(=O)C(COCc3ccccc3)NC(=O)OC(C)(C)C)c2c1` (stereo not drawn) here?
Answer: 70%

Question: What about the cytotoxicity at 3.13 µM [2] of the same compound?
Answer: 100%

Question: And the “Inhibition of parasite multiplication” value [3]?
Answer: 100%

Question: And the Cytotoxicity [4]?
Answer: Toxic

Question: And the Parasite load reduction [5]?
Answer: 0%

Question: What about the “Reduction of T. cruzi parasite load” value [6] of the same compound?
Answer: 80%

Question: What about the cytotoxicity at 12.5 µM [7] of the same compound?
Answer: 100%

Question: What about the “Percent inhibition of parasite multiplication” value (from here on “Percent inhibition”) [8] of the same compound?
Answer: 100%

Question: What about the cytotoxicity at 25 µM [9] of the same compound?
Answer: 100%

Question: And the “Antileishmanial activity (% reduction of parasite load)” value [10]?
Answer: 40%

Question: What about the Parasite growth inhibition [11] of the same compound?
Answer: 100%

Question: And the “Reduction of T. cruzi parasite load” value [12]?
Answer: 40%

Question: What about the “Antileishmanial activity (% reduction of parasite load)” value [13] of the same compound?
Answer: 90%

Question: And the “Inhibition of parasite multiplication” value [14]?
Answer: 100%

Question: What about the IC50 [15] of the same compound?
Answer: 138 nM

Question: What about the cytotoxicity at 6.25 µM [16] of the same compound?
Answer: 100%

Question: What about the Cytotoxicity [17] of the same compound?
Answer: Toxic

Question: Which “Percent antileishmanial activity (reduction of parasite load)” value [1] does the source give for `COc1ccc2nc3cc(Cl)ccc3c(NCCCN(CCCNc3c4ccc(Cl)cc4nc4ccc(OC)cc34)C(=O)C(CC(=O)OC3CCCCC3)NC(=O)OC(C)(C)C)c2c1` (stereo not drawn) here?
Answer: 60%

Question: What about the cytotoxicity at 3.13 µM [2] of the same compound?
Answer: 40%

Question: What about the “T. cruzi parasite load reduction” value [18] of the same compound?
Answer: 98%

Question: What about the “Inhibition of parasite multiplication” value [3] of the same compound?
Answer: 100%

Question: What about the Parasite load reduction [5] of the same compound?
Answer: 0%

Question: What about the “Reduction of T. cruzi parasite load” value [6] of the same compound?
Answer: 70%

Question: And the cytotoxicity at 12.5 µM [7]?
Answer: 100%

Question: And the “Percent inhibition” value [8]?
Answer: 100%

Question: What about the cytotoxicity at 25 µM [9] of the same compound?
Answer: 100%

Question: And the “Antileishmanial activity (% reduction of parasite load)” value [10]?
Answer: 20%

Question: And the Parasite growth inhibition [11]?
Answer: 100%

Question: And the “Reduction of T. cruzi parasite load” value [12]?
Answer: 20%

Question: And the “Antileishmanial activity (% reduction of parasite load)” value [13]?
Answer: 80%

Question: And the “Inhibition of parasite multiplication” value [14]?
Answer: 100%

Question: And the IC50 [15]?
Answer: 31 nM

Question: And the cytotoxicity at 6.25 µM [16]?
Answer: 100%

Question: And the Cytotoxicity [17]?
Answer: Toxic

Question: What does the source list for `COc1ccc2nc3cc(Cl)ccc3c(NCCCCCCCCNc3c4ccc(Cl)cc4nc4ccc(OC)cc34)c2c1`?
Answer: Percent antileishmanial activity (reduction of parasite load) [1]: 90%; cytotoxicity at 3.13 µM [2]: 20%; Inhibition of parasite multiplication [3]: 100%; Cytotoxicity [4]: Toxic; Parasite load reduction [5]: 70%; Reduction of T. cruzi parasite load [6]: 98%; cytotoxicity at 12.5 µM [7]: 100%; Percent inhibition of parasite multiplication [8]: 100%; cytotoxicity at 25 µM [9]: 100%; Antileishmanial activity (% reduction of parasite load) [10]: 70%; Parasite growth inhibition [11]: 100%; Reduction of T. cruzi parasite load [12]: 90%; Antileishmanial activity (% reduction of parasite load) [13]: 95%; Inhibition of parasite multiplication [14]: 100%; IC50 [15]: 19 nM; cytotoxicity at 6.25 µM [16]: 100%; Cytotoxicity [17]: Toxic

Question: Which results are given for `COc1ccc2nc3cc(Cl)ccc3c(NCCCN(CCCNc3c4ccc(Cl)cc4nc4ccc(OC)cc34)C(=O)CNC(=O)C(C)NC(=O)OC(C)(C)C)c2c1` (stereo not drawn)?
Answer: Percent antileishmanial activity (reduction of parasite load) [1]: 0%; cytotoxicity at 3.13 µM [2]: 31%; Inhibition of parasite multiplication [3]: 100%; Cytotoxicity [4]: Toxic; Parasite load reduction [5]: 0%; Reduction of T. cruzi parasite load [6]: 40%; cytotoxicity at 12.5 µM [7]: 71%; Percent inhibition of parasite multiplication [8]: 100%; cytotoxicity at 25 µM [9]: 100%; Antileishmanial activity (% reduction of parasite load) [10]: 0%; Parasite growth inhibition [11]: 100%; Reduction of T. cruzi parasite load [12]: 0%; Cytotoxicity [19]: Toxic; IC50 [15]: 440 nM; cytotoxicity at 6.25 µM [16]: 41%; Cytotoxicity [17]: Toxic

Question: `COc1ccc2nc3cc(Cl)ccc3c(NCCCN(CCCNc3c4ccc(Cl)cc4nc4ccc(OC)cc34)C(=O)C(CNC(=O)OC(C)(C)C)NC(=O)OC(C)(C)C)c2c1` (stereo not drawn) was tested. Which “Percent antileishmanial activity (reduction of parasite load)” value [1] did it give?
Answer: 95%

Question: And the cytotoxicity at 3.13 µM [2]?
Answer: 43%

Question: And the “Inhibition of parasite multiplication” value [3]?
Answer: 100%

Question: And the Cytotoxicity [4]?
Answer: Toxic

Question: And the Parasite load reduction [5]?
Answer: 0%

Question: What about the “Reduction of T. cruzi parasite load” value [6] of the same compound?
Answer: 80%

Question: What about the cytotoxicity at 12.5 µM [7] of the same compound?
Answer: 50%

Question: What about the “Percent inhibition” value [8] of the same compound?
Answer: 100%

Question: And the cytotoxicity at 25 µM [9]?
Answer: 70%

Question: What about the “Antileishmanial activity (% reduction of parasite load)” value [10] of the same compound?
Answer: 80%

Question: What about the Parasite growth inhibition [11] of the same compound?
Answer: 100%

Question: What about the “Reduction of T. cruzi parasite load” value [12] of the same compound?
Answer: 40%

Question: What about the “Antileishmanial activity (% reduction of parasite load)” value [13] of the same compound?
Answer: 99%

Question: And the IC50 [15]?
Answer: 55 nM

Question: What about the cytotoxicity at 6.25 µM [16] of the same compound?
Answer: 48%

Question: And the Cytotoxicity [17]?
Answer: Toxic
